# Measured values published in PMC8176898 (Journal of the American Chemical Society, 2021).
# Ends that are not written are not given here.
# T1: Mint2-PARM D462A (human, UniProt Q99767 364-570, D462A)
# T1 sequence (looked up): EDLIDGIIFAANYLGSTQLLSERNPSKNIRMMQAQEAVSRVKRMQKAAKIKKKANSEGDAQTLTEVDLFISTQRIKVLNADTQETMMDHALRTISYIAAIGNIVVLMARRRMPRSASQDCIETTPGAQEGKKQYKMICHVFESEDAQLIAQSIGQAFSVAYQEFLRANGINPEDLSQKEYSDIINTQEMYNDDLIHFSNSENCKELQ
# T2: human Mint2-PTB-ARM (Mint2-PARM), PARMHis6, residues 364-570 (human, UniProt Q99767 364-570)
# T2 sequence (looked up): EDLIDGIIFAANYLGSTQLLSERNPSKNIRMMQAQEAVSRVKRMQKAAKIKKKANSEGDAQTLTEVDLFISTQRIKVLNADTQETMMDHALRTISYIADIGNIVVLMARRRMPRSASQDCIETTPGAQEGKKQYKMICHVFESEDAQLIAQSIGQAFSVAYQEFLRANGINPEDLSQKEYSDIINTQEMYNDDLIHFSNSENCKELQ
# B1: Mint2-PARM F520A (domain or fragment, human, UniProt Q99767 364-570, looked up)
# chain: EDLIDGIIFAANYLGSTQLLSERNPSKNIRMMQAQEAVSRVKRMQKAAKIKKKANSEGDAQTLTEVDLFISTQRIKVLNADTQETMMDHALRTISYIADIGNIVVLMARRRMPRSASQDCIETTPGAQEGKKQYKMICHVFESEDAQLIAQSIGQAASVAYQEFLRANGINPEDLSQKEYSDIINTQEMYNDDLIHFSNSENCKELQ
# B2: semisynthetic Mint2-pPARMSS S458σ (domain or fragment, human, UniProt Q99767 364-570, looked up)
# chain: EDLIDGIIFAANYLGSTQLLSERNPSKNIRMMQAQEAVSRVKRMQKAAKIKKKANSEGDAQTLTEVDLFISTQRIKVLNADTQETMMDHALKTISYIADIGNIVVLMARRRMPRSASQDAIETTPGAQEGKKQYKMIAHVFESEDAQLIAQSIGQAFSVAYQEFLRANGINPEDLSQKEYSDIINTQEMYNDDLIHFSNSENAKELQ
# modifications: backbone amide-to-ester at S458 (α-hydroxy acid, S458σ)
# B3: semisynthetic Mint2-pPARMSS D462δ (domain or fragment, human, UniProt Q99767 364-570, looked up)
# chain: EDLIDGIIFAANYLGSTQLLSERNPSKNIRMMQAQEAVSRVKRMQKAAKIKKKANSEGDAQTLTEVDLFISTQRIKVLNADTQETMMDHALKTISYIADIGNIVVLMARRRMPRSASQDAIETTPGAQEGKKQYKMIAHVFESEDAQLIAQSIGQAFSVAYQEFLRANGINPEDLSQKEYSDIINTQEMYNDDLIHFSNSENAKELQ
# modifications: backbone amide-to-ester at D462 (α-hydroxy acid, D462δ)
# B4: human Mint2-PARM Y459A/F520A (hMint2^Y459A/F520A) (domain or fragment, UniProt Q99767 364-570, looked up)
# chain: EDLIDGIIFAANYLGSTQLLSERNPSKNIRMMQAQEAVSRVKRMQKAAKIKKKANSEGDAQTLTEVDLFISTQRIKVLNADTQETMMDHALRTISAIADIGNIVVLMARRRMPRSASQDCIETTPGAQEGKKQYKMICHVFESEDAQLIAQSIGQAASVAYQEFLRANGINPEDLSQKEYSDIINTQEMYNDDLIHFSNSENCKELQ
# B5: TAMRA-APP_(C-term) probe, (TAMRA)-NNG-QNGYENPTYKFFEQMQN (peptide)
# peptide: {TAMRA}-NNGQNGYENPTYKFFEQMQN
# B6: Mint2-PARM Y459A (domain or fragment, human, UniProt Q99767 364-570, looked up)
# chain: EDLIDGIIFAANYLGSTQLLSERNPSKNIRMMQAQEAVSRVKRMQKAAKIKKKANSEGDAQTLTEVDLFISTQRIKVLNADTQETMMDHALRTISAIADIGNIVVLMARRRMPRSASQDCIETTPGAQEGKKQYKMICHVFESEDAQLIAQSIGQAFSVAYQEFLRANGINPEDLSQKEYSDIINTQEMYNDDLIHFSNSENCKELQ
# B7: Mint2-PARM L454A (domain or fragment, human, UniProt Q99767 364-570, looked up)
# chain: EDLIDGIIFAANYLGSTQLLSERNPSKNIRMMQAQEAVSRVKRMQKAAKIKKKANSEGDAQTLTEVDLFISTQRIKVLNADTQETMMDHAARTISYIADIGNIVVLMARRRMPRSASQDCIETTPGAQEGKKQYKMICHVFESEDAQLIAQSIGQAFSVAYQEFLRANGINPEDLSQKEYSDIINTQEMYNDDLIHFSNSENCKELQ
# B8: APPWT peptide (NGYENPTYKFFE; residues 755-766) (peptide)
# peptide: NGYENPTYKFFE
# B9: APPWT peptide Y762W (peptide, UniProt P05067 755-766, looked up)
# peptide: NGYENPTWKFFE
# B10: APPWT peptide N759Q (peptide, UniProt P05067 755-766, looked up)
# peptide: NGYEQPTYKFFE
# B11: APPWT peptide F764W (peptide, UniProt P05067 755-766, looked up)
# peptide: NGYENPTYKWFE
# B12: APPWT peptide Y757A (peptide, UniProt P05067 755-766, looked up)
# peptide: NGAENPTYKFFE
# B13: APPWT peptide F765W (peptide, UniProt P05067 755-766, looked up)
# peptide: NGYENPTYKFWE
# B14: APPWT peptide F765A (peptide, UniProt P05067 755-766, looked up)
# peptide: NGYENPTYKFAE
# B15: APPWT peptide F764A (peptide, UniProt P05067 755-766, looked up)
# peptide: NGYENPTYKAFE
# Experiments:
# [1] = test system: primary cortical neurons (APPswe/PS1ΔE9); assay: LDH release; conditions: after 24 h of treatment, TAT-14 10 μM; same conditioned medium as ELISA
# [2] = test system: Aβ42 levels, primary cortical neurons (APPswe/PS1ΔE9); assay: Aβ42 ELISA of conditioned medium of APPswe/PS1ΔE9 neurons; assay type: cell-based, mouse; conditions: 24 h incubation
# [3] = In vitro human plasma stability; assay type: in vitro ADME
# In short: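 Test peptides incubated in human plasma at 37 °C for up to 24 h. At various time points, peptide was extracted and quantified by UPLC. A buffer-only control was run alongside. Mean ± SEM, n = 3.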
# [4] = In vitro hepatic clearance, mouse liver microsomes; assay type: in vitro ADME
# primary neurons = assay: Neuronal cell viability; conditions: colorimetric readout of metabolic activity
# [5] = target: B5; assay: fluorescence polarisation
# Mint2-PARM D462A = target: T1, Mint2-PARM D462A; assay: fluorescence polarisation
# [6] = target: T2, human Mint2-PTB-ARM (Mint2-PARM), …; assay: fluorescence polarisation
molecule,measurement,setting,value
"C[C@H](NC(=O)Cc1cc(F)cc(F)c1)C(=O)NC(C(=O)OC(C)(C)C)c1ccccc1 (stereo partly drawn) [DAPT, N-[N-(3,5-difluorophenacetyl)-l-alanyl]-s-phenyl-glycine tert-butyl ester, reference compound]",LDH release relative to vehicle control (in words),[1],low LDH levels
same,reduction of Aβ42 levels (positive control),[2]; concentration not given,47%
NGYENPTYKFFE [APPWT peptide],half-life (T1/2) in human plasma,"[3]; 37 °C, up to 24 h, UPLC read-out, n = 3",< 30 min
same,half-life,[3]; human,26 min
same,microsomal CLint,[4],15.4 ± 2.5 µL/min/mg
cyclo(DLATEPAK(Dap)-14 (bicyclic or more) [MiniAp4-14],adverse effect on cell viability over the concentration curve (in words),primary neurons,no toxicity
same,reduction of Aβ42 levels relative to vehicle control,"[2]; 10 μM, vehicle 0.25% DMSO",did not affect Aβ42 production
B1,fold reduction in affinity relative to Mint2-PARM^WT,[5],45 fold
B2,fold reduction in affinity relative to wild type,[5],14 fold
B3,fold reduction in affinity relative to wild type,[5],25 fold
B4,fold decrease in affinity relative to wild-type Mint2-PARM,[5],72 fold
B5,binding result,Mint2-PARM D462A,binds
same,binding result,[6],binds
B6,fold reduction in affinity relative to Mint2-PARM^WT,[5],> 10 fold
B7,fold reduction in affinity relative to Mint2-PARM^WT,[5],> 10 fold
B8,Ki,[6],4 ± 0.2 µM
B9,binding result,[6],binds
B10,Ki,[6],≥ 500 µM
B11,binding result,[6],binds
B12,fold decrease in affinity relative to the APPWT peptide,[6],76 fold
B13,binding result,[6],binds
B14,fold decrease in affinity relative to the APPWT peptide,[6],18 fold
B15,fold decrease in affinity relative to the APPWT peptide,[6],14 fold
